Laboratory results taken from ChEMBL document CHEMBL4368930, “Synthesis and anti-HSV activity of tricyclic penciclovir and hydroxybutylguanine derivatives” (Bioorg Med Chem, 2019).

How the values were obtained:
CAPAN-1 = test: Cytostatic activity against human Capan1 cells; assay type: ADME, cell-based
Human alphaherpesvirus 2 = test: Antiviral activity against herpes simplex virus 2 G infected in HEL cells assessed as reduction in virus-induced cytopathogenicity by microscopic analysis; assay type: functional, organism-based; conditions: Human alphaherpesvirus 2, G
Summary of the method: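 Confluent cell monolayers were inoculated with 100 CCID50 of virus or 20 PFU. After a 1–2 h adsorption, residual virus was removed and cultures were incubated with the test compounds at 200, 40, 8, 1.6 and 0.32 μM. Cytopathicity was scored once it was complete in untreated infected controls.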

[1] = Cytostatic activity against human DND41 cells; assay type: ADME, cell-based
NCI-H460 = test: Cytostatic activity against human NCI-H460 cells; assay type: ADME, cell-based
TERT-RPE1 = test: Cytostatic activity against human hTERT-RPE1 cells; assay type: ADME, cell-based; conditions: RPE-1
Summary of the method: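 Cell proliferation was measured against the number of cells in untreated controls.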

[2] = Cytotoxicity against HEL cells assessed as effect on cell morphology at 0.32 to 200 uM by microscopic analysis; assay type: cell-based; conditions: human
Human alphaherpesvirus 1 [3] = test: Antiviral activity against herpes simplex virus 1 KOS infected in HEL cells assessed as reduction in virus-induced cytopathogenicity by microscopic analysis; assay type: functional, organism-based; conditions: Human alphaherpesvirus 1, strain KOS
K562 = test: Cytostatic activity against human K562 cells; assay type: ADME, cell-based
Human alphaherpesvirus 3 [4] = test: Antiviral activity against thymidine kinase deficient Varicella-zoster virus 07-1 infected in HEL cells assessed as reduction in virus plaque formation; assay type: functional, organism-based; conditions: Human alphaherpesvirus 3, 07-1, HEL
Human betaherpesvirus 5 [5] = test: Antiviral activity against Human cytomegalovirus AD169 assessed as reduction in virus-induced cytopathogenicity by microscopic analysis; assay type: functional, organism-based; conditions: Human betaherpesvirus 5, strain AD169
Human alphaherpesvirus 3 [6] = test: Antiviral activity against Varicella-zoster virus Oka harboring thymidine kinase infected in HEL cells assessed as reduction in virus plaque formation; assay type: functional, organism-based; conditions: Human alphaherpesvirus 3, Oka
Human alphaherpesvirus 1 [7] = test: Antiviral activity against thymidine kinase deficient and aciclovir resistant herpes simplex virus 1 KOS infected in HEL cells assessed as reduction in virus-induced cytopathogenicity by microscopic analysis; assay type: functional, organism-based; conditions: Human alphaherpesvirus 1, strain KOS
Z-138 = test: Cytostatic activity against human Z138 cells; assay type: ADME, cell-based
[8] = Cytostatic activity against human HAP1 cells; assay type: ADME, cell-based
HL-60 = test: Cytostatic activity against human HL60 cells; assay type: ADME, cell-based
Human betaherpesvirus 5 [9] = test: Antiviral activity against Human cytomegalovirus Davis assessed as reduction in virus-induced cytopathogenicity by microscopic analysis; assay type: functional, organism-based; conditions: Human betaherpesvirus 5, Davis

Row | Structure (SMILES) | IC50 (CAPAN-1) | EC50 (Human alphaherpesvirus 2) | IC50 [1] | IC50 (NCI-H460) | IC50 (TERT-RPE1) | MCC at up to 200 µM [2] | EC50 (Human alphaherpesvirus 1 [3]) | IC50 (K562) | EC50 (Human alphaherpesvirus 3 [4]) | EC50 (Human betaherpesvirus 5 [5]) | EC50 (Human alphaherpesvirus 3 [6]) | EC50 (Human alphaherpesvirus 1 [7]) | IC50 (Z-138) | IC50 [8] | IC50 (HL-60) | EC50 (Human betaherpesvirus 5 [9])
1 | O=c1c2ncn(CCC(CO)CO)c2nc2[nH]c(-c3ccc(Oc4ccccc4)cc3)cn12 | 46.4 µM | > 100 µM | 90.4 µM | 47.2 µM | 16.9 µM | > 100 µM | > 100 µM | > 100 µM | > 100 µM | > 100 µM | 62.8 µM | > 100 µM | > 100 µM | 44 µM | 63.3 µM | > 100 µM
2 | O=c1c2ncn(CCC(CO)CO)c2nc2[nH]c(-c3ccc(C(F)(F)F)cc3)cn12 | 17.2 µM | 31.7 µM | 56.5 µM | 12.5 µM | 51.5 µM | ≥ 100 µM | 20 µM | > 100 µM | 100 µM | 63.1 µM | 49.5 µM | > 100 µM | 76.1 µM | 37.8 µM | 55.3 µM | 76.5 µM
3 | CCOc1ccc(-c2cn3c(=O)c4ncn(CCC(CO)CO)c4nc3[nH]2)cc1 | > 100 µM | > 20 µM | > 100 µM | 95.4 µM | > 100 µM | > 100 µM | 76.5 µM | > 100 µM | > 100 µM | > 100 µM | > 100 µM | > 100 µM | > 100 µM | > 100 µM | > 100 µM | > 100 µM
